Assay results reported in ChEMBL document CHEMBL5230179, “Novel irreversible peptidic inhibitors of transglutaminase 2” (RSC Med Chem, 2023).
Active and inactive are the calls of the source. The calls are words filed in the database; no cut-off is given here.

Columns and labels:
[1] = target: T1, Protein-glutamine gamma-glutamyltransferase (Homo sapiens, UniProt P21980); experiment: Irreversible inhibition of recombinant human TG2 expressed in Escherichia coli BL21 assessed as inhibition constant using AL5 as substrate by continuous chromogenic assay
T1 sequence (P21980 whole entry): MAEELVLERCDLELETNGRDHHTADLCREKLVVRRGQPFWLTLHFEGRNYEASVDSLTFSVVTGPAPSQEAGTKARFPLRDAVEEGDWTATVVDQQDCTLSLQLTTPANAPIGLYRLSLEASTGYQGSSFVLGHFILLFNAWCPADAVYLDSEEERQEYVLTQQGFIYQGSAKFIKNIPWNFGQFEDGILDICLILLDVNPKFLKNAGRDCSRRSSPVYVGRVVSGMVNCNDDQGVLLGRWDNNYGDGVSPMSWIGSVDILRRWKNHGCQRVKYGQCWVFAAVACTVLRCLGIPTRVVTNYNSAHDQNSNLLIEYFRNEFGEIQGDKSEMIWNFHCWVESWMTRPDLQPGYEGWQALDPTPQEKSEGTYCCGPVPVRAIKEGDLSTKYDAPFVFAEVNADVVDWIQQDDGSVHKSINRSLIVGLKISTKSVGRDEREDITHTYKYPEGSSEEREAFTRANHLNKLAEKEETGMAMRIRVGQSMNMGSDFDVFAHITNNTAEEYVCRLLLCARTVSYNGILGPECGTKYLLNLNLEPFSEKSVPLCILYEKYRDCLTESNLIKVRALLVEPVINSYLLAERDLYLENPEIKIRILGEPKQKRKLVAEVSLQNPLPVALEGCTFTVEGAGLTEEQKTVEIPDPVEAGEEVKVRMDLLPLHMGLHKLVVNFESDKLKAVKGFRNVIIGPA
Procedure, shortened: (§1)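 Human TG2 expressed and purified from E. coli BL21; AL5 (Cbz-Glu(γ-p-nitrophenyl ester)-Gly-OH) hydrolysis read at 405 nm for 20 min at 25 °C under Kitz–Wilson conditions; final 100 µM AL5, 50 mM MOPS pH 6.9, 7.5 mM CaCl2, 5 mU/mL TG2, <5% DMSO; ≥4 inhibitor levels; rate constants fitted by saturation model against [I]/α (α = 1 + [S]/KM) for kinact and KI.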

[2] = target: T2, Protein-glutamine gamma-glutamyltransferase (Homo sapiens) (UniProt P21980); experiment: Irreversible inhibition of recombinant human TG2 expressed in Escherichia coli BL21 assessed as Kinact using AL5 as substrate by continuous chromogenic assay; procedure, shortened: as §1
T2 sequence (whole entry): T1 sequence (P21980 whole entry)

[3] = target: T2, Protein-glutamine gamma-glutamyltransferase (Homo sapiens); experiment: Irreversible inhibition of recombinant human TG2 expressed in Escherichia coli BL21 assessed as ratio of Kinact/Ki using AL5 as substrate by continuous chromogenic assay; procedure, shortened: as §1
[4] = Apparent permeability from apical to basolateral side in MDCK-MDR1 cells; format: ADME, cell-based, Canis lupus familiaris; details: dog
[5] = Apparent permeability from basolateral to apical side in MDCK-MDR1 cells; format: ADME, cell-based, Canis lupus familiaris; details: dog
MDR1 = experiment: Efflux ratio of apparent permeability in MDCK-MDR1 cells; format: ADME, cell-based, Canis lupus familiaris; details: dog
[6] = Lipophilicity, logP of the compound; format: physicochemical; details: octanol/water
[7] = target: T2, Protein-glutamine gamma-glutamyltransferase (Homo sapiens); experiment: Irreversible inhibition of recombinant human TG2 expressed in Escherichia coli BL21 assessed as ratio of Kinact/Ki using AL5 as substrate by linear regression analysis
Procedure, shortened: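 Same TG2/AL5 continuous 405 nm assay (100 µM AL5, 5 mU/mL TG2, 50 mM MOPS, 7.5 mM CaCl2, 25 °C, 20 min); where saturation was not reached, rate constants of the lowest 3 inhibitor concentrations fitted by linear regression, slope taken as kinact/KI.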

SCC-13 [8] = experiment: Antiproliferative activity against human SCC-13 cells assessed as dose-dependent inhibition at 25 to 100 uM incubated for 48 hrs by Coulter cell counter analysis; format: functional, cell-based; details: dose 25-100 µM
SCC-13 [9] = experiment: Inhibition of cell invasion in human SCC-13 cells at 10 to 50 uM measured over 20 hrs by DAPI staining based fluorescence microscopic analysis; format: functional; details: dose 10-50 µM
Procedure, shortened: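 Matrigel-coated inserts (8-µm pores); 20,000 SCC-13 cells seeded in upper chamber in growth medium with 1% FCS, lower chamber 10% FCS; invasion followed over 0–20 h; membrane fixed in 4% paraformaldehyde, nuclei DAPI-stained, cells on lower surface counted by fluorescence microscopy.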

## C=CC(=O)NCCCC[C@H](NC(=O)OCc1ccccc1)C(=O)N1CCN(C(=O)CNC(=O)c2cccc3ccccc23)CC1
[1]
  Ki: 0.3 µM
[2]
  Kinact: 0.16 min⁻¹
[3]
  Ratio: 513 10^3/M/min
[4]
  Papp A→B: 0.55 ×10⁻⁶ cm/s
[5]
  Papp B→A: 8.43 ×10⁻⁶ cm/s
MDR1
  efflux ratio: 15.5
[6]
  logP: 2.99

## C=CC(=O)NCCCC[C@H](NC(=O)OCc1ccccc1)C(=O)N1CCN(C(=O)[C@H](CC(C)C)NC(=O)c2cccc3ccccc23)CC1
[1]
  Ki: 12.8 µM
[2]
  Kinact: 3.1 min⁻¹
[3]
  Ratio: 240 10^3/M/min

## C=CC(=O)NCCCC[C@H](NC(=O)OCc1ccccc1)C(=O)N[C@@H](C(=O)N1CCN(C(=O)c2cccc3ccccc23)CC1)C(C)C
[1]
  Ki: 3.4 µM
[2]
  Kinact: 0.22 min⁻¹
[3]
  Ratio: 65 10^3/M/min

## C=CC(=O)NCCCC[C@H](NC(=O)Cc1ccccc1C)C(=O)N1CCN(C(=O)[C@H](Cc2ccccc2)NC(=O)c2cccc3ccccc23)CC1
[1]
  Ki: 8.8 µM
[2]
  Kinact: 1.51 min⁻¹
[3]
  Ratio: 171 10^3/M/min

## C=CC(=O)NCCCC[C@H](NC(=O)OCc1ccccc1)C(=O)N1CCN(C(=O)[C@H](Cc2ccccc2)NC(=O)c2cccc3ccccc23)CC1
[1]
  Ki: 2.1 µM
[2]
  Kinact: 0.99 min⁻¹
[3]
  Ratio: 470 10^3/M/min

## C=CC(=O)NCCCC[C@H](NC(=O)OCc1ccccc1)C(=O)NCC(=O)N1CCN(C(=O)c2cccc3ccccc23)CC1
[1]
  Ki: 2.3 µM
[2]
  Kinact: 0.77 min⁻¹
[3]
  Ratio: 330 10^3/M/min

## C=CC(=O)NCCCC[C@H](NC(=O)Cc1ccccc1Br)C(=O)N1CCN(C(=O)[C@@H](Cc2ccccc2)NC(=O)c2cccc3ccccc23)CC1
[7]
  Ratio: 132 10^3/M/min

## C=CC(=O)NCCCC[C@H](NC(=O)OCc1ccccc1)C(=O)N[C@H](C(=O)N1CCN(C(=O)c2cccc3ccccc23)CC1)C(C)C
[1]
  Ki: 5.1 µM
[2]
  Kinact: 0.29 min⁻¹
[3]
  Ratio: 56 10^3/M/min

## C=CC(=O)NCCCC[C@H](NC(=O)Cc1ccccc1Br)C(=O)N1CCN(C(=O)[C@@H](C)NC(=O)c2cccc3ccccc23)CC1
[3]
  Ratio: 209 10^3/M/min

## C=CC(=O)NCCCC[C@H](NC(=O)Cc1ccc(F)cc1F)C(=O)N1CCN(C(=O)[C@H](C)NC(=O)c2cccc3ccccc23)CC1
[1]
  Ki: 5.1 µM
[2]
  Kinact: 1.16 min⁻¹
[3]
  Ratio: 225 10^3/M/min

## C=CC(=O)NCCCC[C@H](NC(=O)Cc1ccccc1F)C(=O)N1CCN(C(=O)[C@H](C)NC(=O)c2cccc3ccccc23)CC1
[1]
  Ki: 3.3 µM
[2]
  Kinact: 1.68 min⁻¹
[3]
  Ratio: 502 10^3/M/min

## C=CC(=O)NCCCC[C@H](NC(=O)Cc1ccccc1Cl)C(=O)N1CCN(C(=O)[C@H](Cc2ccccc2)NC(=O)c2cccc3ccccc23)CC1
[1]
  Ki: 1.6 µM
[2]
  Kinact: 0.25 min⁻¹
[3]
  Ratio: 155 10^3/M/min

## C=CC(=O)NCCCC[C@H](NC(=O)Cc1ccccc1C)C(=O)N1CCN(C(=O)[C@@H](Cc2ccccc2)NC(=O)c2cccc3ccccc23)CC1
[7]
  Ratio: 238 10^3/M/min

## C=CC(=O)NCCCC[C@H](NC(=O)OCc1ccccc1)C(=O)N1CCN(C(=O)[C@H](NC(=O)c2cccc3ccccc23)C(C)C)CC1
[1]
  Ki: 1.3 µM
[2]
  Kinact: 0.75 min⁻¹
[3]
  Ratio: 595 10^3/M/min

## C=CC(=O)NCCCC[C@H](NC(=O)Cc1ccccc1Br)C(=O)N1CCN(C(=O)[C@H](C)NC(=O)c2cccc3ccccc23)CC1
[1]
  Ki: 9.8 µM
[2]
  Kinact: 2.69 min⁻¹
[3]
  Ratio: 275 10^3/M/min

## C=CC(=O)NCCCC[C@H](NC(=O)Cc1ccccc1C)C(=O)N1CCN(C(=O)[C@@H](C)NC(=O)c2cccc3ccccc23)CC1
[1]
  Ki: 14.9 µM
[2]
  Kinact: 5.59 min⁻¹
[3]
  Ratio: 374 10^3/M/min

## C=CC(=O)NCCCC[C@H](NC(=O)OCc1ccccc1)C(=O)N1CCN(C(=O)[C@@H](CC(C)C)NC(=O)c2cccc3ccccc23)CC1
[1]
  Ki: 4.4 µM
[2]
  Kinact: 1.4 min⁻¹
[3]
  Ratio: 330 10^3/M/min

## C=CC(=O)NCCCC[C@H](NC(=O)Cc1ccccc1Cl)C(=O)N1CCN(C(=O)[C@@H](Cc2ccccc2)NC(=O)c2cccc3ccccc23)CC1
[7]
  Ratio: 127 10^3/M/min

## C=CC(=O)NCCCC[C@H](NC(=O)Cc1ccccc1Cl)C(=O)N1CCN(C(=O)[C@@H](C)NC(=O)c2cccc3ccccc23)CC1
[7]
  Ratio: 170 10^3/M/min

## C=CC(=O)NCCCC[C@H](NC(=O)OCc1ccccc1)C(=O)N1CCN(C(=O)[C@H](C)NC(=O)c2cccc3ccccc23)CC1
[1]
  Ki: 2.3 µM
[2]
  Kinact: 1.4 min⁻¹
[3]
  Ratio: 610 10^3/M/min

## C=CC(=O)NCCCC[C@H](NC(=O)OCc1ccccc1)C(=O)N1CCN(C(=O)[C@@H](NC(=O)c2cccc3ccccc23)C(C)CC)CC1 (some centres undefined)
[1]
  Ki: 8.1 µM
[2]
  Kinact: 2.4 min⁻¹
[3]
  Ratio: 300 10^3/M/min

## C=CC(=O)NCCCC[C@H](NC(=O)Cc1ccccc1OC)C(=O)N1CCN(C(=O)[C@H](C)NC(=O)c2cccc3ccccc23)CC1
[1]
  Ki: 6 µM
[2]
  Kinact: 1.52 min⁻¹
[3]
  Ratio: 252 10^3/M/min

## C=CC(=O)NCCCC[C@H](NC(=O)Cc1ccccc1C)C(=O)N1CCN(C(=O)[C@H](C)NC(=O)c2cccc3ccccc23)CC1
[1]
  Ki: 9.5 µM
[2]
  Kinact: 3.95 min⁻¹
[3]
  Ratio: 418 10^3/M/min

## C=CC(=O)NCCCC[C@H](NC(=O)Cc1ccccc1Br)C(=O)N1CCN(C(=O)[C@H](Cc2ccccc2)NC(=O)c2cccc3ccccc23)CC1
[1]
  Ki: 1.3 µM
[2]
  Kinact: 0.24 min⁻¹
[3]
  Ratio: 182 10^3/M/min

## C=CC(=O)NCCCC[C@H](NC(=O)Cc1ccccc1Cl)C(=O)N1CCN(C(=O)[C@H](C)NC(=O)c2cccc3ccccc23)CC1
[1]
  Ki: 9.3 µM
[2]
  Kinact: 1.97 min⁻¹
[3]
  Ratio: 211 10^3/M/min

## C=CC(=O)NCCCC[C@H](NC(=O)OCc1ccccc1)C(=O)N1CCN(C(=O)[C@@H](NC(=O)c2cccc3ccccc23)C(C)C)CC1
[1]
  Ki: 2.9 µM
[2]
  Kinact: 0.79 min⁻¹
[3]
  Ratio: 272 10^3/M/min

## C=CC(=O)NCCCC[C@H](NC(=O)OCc1ccccc1)C(=O)N1CCN(C(=O)[C@@H](C)NC(=O)c2cccc3ccccc23)CC1
[1]
  Ki: 1.3 µM
[2]
  Kinact: 0.75 min⁻¹
[3]
  Ratio: 590 10^3/M/min

## C=CC(=O)NCCCC[C@H](NC(=O)OCc1ccccc1)C(=O)N1CCN(C(=O)[C@@H](Cc2ccccc2)NC(=O)c2cccc3ccccc23)CC1
[1]
  Ki: 1 µM
[2]
  Kinact: 0.8 min⁻¹
[3]
  Ratio: 760 10^3/M/min
[4]
  Papp A→B: 0.06 ×10⁻⁶ cm/s
[5]
  Papp B→A: 5.46 ×10⁻⁶ cm/s
MDR1
  efflux ratio: 96.7
[6]
  logP: 2.73
SCC-13 [8]
  Activity: inactive
SCC-13 [9]
  inhibition: Active
